Data on seven compounds can be found in ChEMBL document CHEMBL1133453, “Further studies on nociceptin-related peptides: discovery of a new chemical template with antagonist activity on the nociceptin receptor” (J Med Chem, 2000).

Calls of active or inactive are those of the source. The rule behind the calls is not given here. Numbered stars: 1 amine (or outer) side, 2 acyl side, 3 side chain; on linkers, the order of the positions; unused ones are H or OH. Square brackets hold non-standard residues; d marks the D form. Peptide text beside a SMILES is read from it. X4 = Cc1ccc(C[C@H](N)CN(CC(=O)[*:2])[*:1])cc1; X2 = N[C@@H](Cc1ccccc1)CN(CC(=O)[*:2])[*:1]

The species named for experiment [1] is Mus musculus. The experiment in a line: Potency (Emax) against electrically evoked contraction (twitch response) in mouse vas deferens; NA means Inactive up to 10 uM. It counts as functional, organism-based. Put shortly:
(§1)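 Mouse vas deferens held in Mg2+-free Krebs at 33 °C under 0.3 g resting tension. Field stimulation through platinum electrodes with supramaximal 1-ms pulses at 0.1 Hz, twitches recorded isotonically. After about 2 h equilibration, cumulative concentration-response curves built in 0.5 log steps up to 10 µM. pEC50 taken as the concentration giving half-maximal effect. Mean of at least 3 experiments.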

The species entered for experiment [2] is Mus musculus. The experiment in a line: Compound was tested for the antagonistic activity on mouse vas deferens using NC(1-13)NH2 as agonist. It is filed as functional. Put shortly: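 Electrically stimulated mouse vas deferens (Mg2+-free Krebs, 33 °C, 0.1 Hz, 1-ms pulses). Antagonist at 10 µM added 15 min before a cumulative NC(1-13)NH2 concentration-response curve. pKB calculated with the Gaddum-Schild equation, assuming a slope of 1, from the concentration ratio. Mean of at least 3 experiments, with 95% confidence limits.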

The species entered for experiment [3] is Mus musculus. As to the kind of experiment: Compound was tested for agonistic activity against electrically evoked contraction (twitch response) in mouse vas deferens; NA means Inactive up to 10 uM. It counts as functional, organism-based. Put shortly:
as §1

Another experiment deals with Nociceptin receptor (Mus musculus, UniProt P35377). The experiment in a line: Affinity to nociceptin receptors on mouse forebrain membranes by [3H]NC-NH2 displacement. Put shortly:
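Forebrain membranes from male Swiss mice (25-30 g), homogenized in 50 mM Tris HCl, 2 mM EDTA, 100 µM PMSF, pH 7.4, then preincubated 30 min at 37 °C. Bound ligand separated by GF/C filtration. Ki obtained by nonlinear least-squares fitting.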

The term pKB denotes −log10 of the KB, conventionally taken in molar units. In general, Ki refers to the dissociation constant of the complex between target and ligand, obtained from inhibition or displacement. Read a low Ki as higher affinity.

Nociceptin receptor, sequence (P35377 whole entry): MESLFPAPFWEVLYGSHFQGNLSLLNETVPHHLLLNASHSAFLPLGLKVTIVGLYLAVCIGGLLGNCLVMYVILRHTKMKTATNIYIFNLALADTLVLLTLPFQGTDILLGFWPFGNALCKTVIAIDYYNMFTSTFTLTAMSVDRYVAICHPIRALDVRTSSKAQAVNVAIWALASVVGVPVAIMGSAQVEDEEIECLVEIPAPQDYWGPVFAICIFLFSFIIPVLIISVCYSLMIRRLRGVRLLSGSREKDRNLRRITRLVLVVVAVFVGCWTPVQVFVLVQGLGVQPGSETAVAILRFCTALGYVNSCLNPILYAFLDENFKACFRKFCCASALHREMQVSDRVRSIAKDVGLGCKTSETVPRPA

For the compound `C[C@H](NC(=O)CNC(=O)[C@@H](NC(=O)[C@H](Cc1ccccc1)NC(=O)CNC(=O)CNC(=O)CNCc1ccccc1)[C@@H](C)O)C(=O)N[C@@H](CCCN=C(N)N)C(=O)N[C@@H](CCCCN)C(=O)N[C@@H](CO)C(=O)N[C@@H](C)C(=O)N[C@@H](CCCN=C(N)N)C(=O)N[C@@H](CCCCN)C(N)=O`, the Emax entry in the experiment filed under Mus musculus [1] is “inactive”. Further, in the experiment filed under Mus musculus [2], the negative logarithm of the KB (pKB) came to 6.4. In addition, the “Log EC50” value in the experiment filed under Mus musculus [3] is “inactive”.
As to `CC(C)C[C@H](NC(=O)[C@H](CCCCN)NC(=O)[C@H](CCCN=C(N)N)NC(=O)[C@H](C)NC(=O)[C@H](CO)NC(=O)[C@H](CCCCN)NC(=O)[C@H](CCCN=C(N)N)NC(=O)[C@H](C)NC(=O)CNC(=O)[C@@H](NC(=O)[C@H](Cc1ccccc1)NC(=O)CNC(=O)CNC(=O)CNCc1ccccc1)[C@@H](C)O)C(=O)N[C@@H](C)C(=O)N[C@@H](CC(N)=O)C(=O)N[C@@H](CCC(N)=O)C(N)=O`, in the experiment listed under Mus musculus [1], the Emax entry is “inactive”. The compound also gave a negative-log KB (pKB) in the experiment filed under Mus musculus [2] of 6.3. On Nociceptin receptor, this compound had an inhibitory constant (Ki) of 126 nM. Also, in the experiment filed under Mus musculus [3], the “Log EC50” value is “inactive”.
Turning to `C[C@H](NC(=O)CNC(=O)[C@@H](NC(=O)[C@H](Cc1ccccc1)NC(=O)CNC(=O)CNC[C@@H](N)Cc1ccccc1)[C@@H](C)O)C(=O)N[C@@H](CCCN=C(N)N)C(=O)N[C@@H](CCCCN)C(N)=O` (H-[X2]GFTGARK-NH2), in the experiment filed under Mus musculus [1], the Emax result is “inactive”. This compound registered a pKB in the experiment filed under Mus musculus [2] of 5.1. At Nociceptin receptor, this compound showed a Ki greater than 10000 nM. For the same compound, the “Log EC50” value in the experiment filed under Mus musculus [3] is “inactive”.
As to `C[C@H](NC(=O)CNC(=O)[C@@H](NC(=O)[C@H](Cc1ccccc1)NC(=O)CNC(=O)CNC[C@@H](N)Cc1ccccc1)[C@@H](C)O)C(=O)N[C@@H](CCCN=C(N)N)C(=O)N[C@@H](CCCCN)C(=O)N[C@@H](CO)C(=O)N[C@@H](C)C(=O)N[C@@H](CCCN=C(N)N)C(N)=O` (H-[X2]GFTGARKSAR-NH2), the Emax result in the experiment listed under Mus musculus [1] is “inactive”. In addition, the pKB in the experiment listed under Mus musculus [2] stood at 5.2. At Nociceptin receptor, this compound showed an inhibition constant (Ki) of 398 nM. Further, in the experiment filed under Mus musculus [3], the “Log EC50” value was “inactive”.
For the compound `C[C@H](NC(=O)CNC(=O)[C@@H](NC(=O)[C@H](Cc1ccccc1)NC(=O)CNC(=O)CNC[C@@H](N)Cc1ccccc1)[C@@H](C)O)C(=O)N[C@@H](CCCN=C(N)N)C(=O)N[C@@H](CCCCN)C(=O)N[C@@H](CO)C(=O)N[C@@H](C)C(=O)N[C@@H](CCCN=C(N)N)C(=O)N[C@@H](CCCCN)C(N)=O` (H-[X2]GFTGARKSARK-NH2), in the experiment filed under Mus musculus [1], the Emax entry was “inactive”. The compound further gave a pKB in the experiment listed under Mus musculus [2] of 6.8. On Nociceptin receptor, this compound gave a Ki of 10 nM. Moreover, the “Log EC50” value in the experiment listed under Mus musculus [3] is “inactive”.
`CC(C)C[C@H](NC(=O)[C@H](CCCCN)NC(=O)[C@H](CCCN=C(N)N)NC(=O)[C@H](C)NC(=O)[C@H](CO)NC(=O)[C@H](CCCCN)NC(=O)[C@H](CCCN=C(N)N)NC(=O)[C@H](C)NC(=O)CNC(=O)[C@@H](NC(=O)[C@H](Cc1ccccc1)NC(=O)CNC(=O)CNC[C@@H](N)Cc1ccccc1)[C@@H](C)O)C(=O)N[C@@H](C)C(=O)N[C@@H](CC(N)=O)C(=O)N[C@@H](CCC(N)=O)C(N)=O` (H-[X2]GFTGARKSARKLANQ-NH2): the Emax entry in the experiment listed under Mus musculus [1] is “inactive”. The pKB in the experiment listed under Mus musculus [2] stood at 7. Moreover, the affinity on Nociceptin receptor, expressed as Ki, was 20 nM. Besides, in the experiment listed under Mus musculus [3], the “Log EC50” value is “inactive”.
For the compound `Cc1ccc(C[C@H](N)CNCC(=O)NCC(=O)N[C@@H](Cc2ccccc2)C(=O)N[C@H](C(=O)NCC(=O)N[C@@H](C)C(=O)N[C@@H](CCCN=C(N)N)C(=O)N[C@@H](CCCCN)C(=O)N[C@@H](CO)C(=O)N[C@@H](C)C(=O)N[C@@H](CCCN=C(N)N)C(=O)N[C@@H](CCCCN)C(N)=O)[C@@H](C)O)cc1` (H-[X4]GFTGARKSARK-NH2), the Emax result in the experiment listed under Mus musculus [1] was “inactive”. Moreover, in the experiment listed under Mus musculus [2], the pKB was determined as 5.7. Moreover, at Nociceptin receptor, the Ki was 631 nM. In the experiment listed under Mus musculus [3], the “Log EC50” value was “inactive”.
